# G6PDH counter = L. mesenteroides G6PDH inhibition counter-screen | Purified L. mesenteroides G6PDH, diaphorase/resazurin coupled fluorescence, 45 min | inhibition, % at 5 µM | 200,000 tested, 0.12% active | AID 1020; in the data active = inhibition above about 50%
# Diaphorase inh = diaphorase inhibition or chemical oxidation counter-screen; 190,000 tested, 0.69% active; inhibition, % at 20 µM; diaphorase resazurin-to-resorufin fluorescence, NADH, 16 min; bacterial (C. kluyveri) enzyme, not human;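 active = primary screen inhibition at 20 µM above a set limit, cut at about 50% in these data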;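 also: plate controls were DMSO with full reaction for no effect and wells lacking NADH for full effect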
#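 Benchmarks: positive control wells lacking NADH, neutral wells with DMSO only. System: bacterial diaphorase enzyme (C. kluyveri). Input: 0.14 U/mL diaphorase, enzyme working solution. Detection: resorufin fluorescence, excitation 544 nm, emission 590 nm. Times: 16-min room-temperature incubation before reading.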
# Diaphorase act = activates diaphorase or chemically reduces, flagging diaphorase assay artifacts; Diaphorase/resazurin coupled assay, resorufin fluorescence, 16 min; stronger effect = higher value; 1 = vehicle wells, 0 = NADH-free wells; activation factor at 20 µM; 190,000 tested, 0.005% active; AID 1229;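 active = diaphorase activity raised at least twofold by the compound at 20 µM; inactive = activation factor below 2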
#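 Test system: Clostridium kluyveri diaphorase, purified enzyme; input: enzyme 0.07 U/mL final; buffer or medium: 50 mM HEPES pH 7.4 with 4.542 mM MgCl2, 0.005% Tween 20; also added: 0.114 mM NADH and 0.1 mM resazurin, final amounts; schedule: 16 min enzyme reaction, ambient temperature; technique: fluorescence of resorufin, 544 nm excitation, 590 nm emission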
# PfG6PD inh = PfG6PD (Plasmodium falciparum) enzyme inhibition. PfGluPho enzyme, NADPH resazurin-diaphorase fluorescence. inhibition, % at 20 µM. 350,000 tested, 0.78% active. AID 504690;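 active = inhibition reaching at least a set limit at 20 µM in the primary screen, cut at about 59% in these data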;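 also: 0% = DMSO wells with substrate and 100% = DMSO wells lacking glucose-6-phosphate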
# HKDC1 inh = inhibitors of human hexokinase HKDC1. Q2TB90. recombinant HKDC1, G6PDH/diaphorase resazurin coupled fluorescence. inhibition, % at 20 µM. 340,000 tested, 0.16% active. AID 493160;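 active = inhibition above about 35% when tested at 20 µM, limit read from the data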;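 also: plate controls were DMSO wells with enzyme for no effect and DMSO wells lacking enzyme for full effect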
# Target sequence (Q2TB90 whole entry, looked up): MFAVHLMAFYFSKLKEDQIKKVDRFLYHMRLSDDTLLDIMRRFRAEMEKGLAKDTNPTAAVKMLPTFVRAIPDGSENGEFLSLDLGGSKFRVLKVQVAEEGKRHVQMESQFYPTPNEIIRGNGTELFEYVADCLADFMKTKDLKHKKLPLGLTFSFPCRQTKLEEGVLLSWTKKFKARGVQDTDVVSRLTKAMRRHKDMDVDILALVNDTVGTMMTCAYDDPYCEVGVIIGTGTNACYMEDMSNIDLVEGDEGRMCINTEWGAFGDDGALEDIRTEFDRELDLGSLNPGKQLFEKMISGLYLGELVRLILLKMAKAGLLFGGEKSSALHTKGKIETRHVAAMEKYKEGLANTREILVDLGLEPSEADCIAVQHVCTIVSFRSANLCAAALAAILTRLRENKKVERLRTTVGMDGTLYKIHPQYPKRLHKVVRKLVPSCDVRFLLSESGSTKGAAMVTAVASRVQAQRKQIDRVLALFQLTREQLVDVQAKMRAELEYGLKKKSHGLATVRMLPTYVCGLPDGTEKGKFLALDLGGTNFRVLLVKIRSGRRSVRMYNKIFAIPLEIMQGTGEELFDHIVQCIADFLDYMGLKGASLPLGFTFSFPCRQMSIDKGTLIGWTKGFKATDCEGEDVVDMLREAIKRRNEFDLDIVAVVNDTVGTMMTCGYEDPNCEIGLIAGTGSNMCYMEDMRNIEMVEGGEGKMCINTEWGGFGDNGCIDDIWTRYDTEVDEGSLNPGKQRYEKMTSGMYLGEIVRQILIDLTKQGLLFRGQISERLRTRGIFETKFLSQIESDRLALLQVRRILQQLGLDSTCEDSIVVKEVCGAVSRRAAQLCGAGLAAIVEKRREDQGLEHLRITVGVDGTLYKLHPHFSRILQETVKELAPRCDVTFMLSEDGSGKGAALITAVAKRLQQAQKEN
#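 Test system: recombinant HKDC1 (HK5) hexokinase enzyme, produced in-house; Amount: enzyme 5 µg/mL final; Buffer or medium: Tris pH 8.0 buffer with MgCl2, Tween-20, BSA, BME; Reagent: glucose and ATP substrates; Doses: 20 µM test compound, 1% DMSO; Incubation: 90 min reaction incubation at room temperature, dark; Detection: resorufin fluorescence at 613 nm.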
# PfGluPho conf = PfG6PD inhibition, single-dose confirmed; shares compounds with PfG6PD inh; recombinant PfGluPho, NADPH-diaphorase-resazurin fluorescence; inhibition, % at 20 µM; 2,400 tested, 34% active; AID 504753;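 active = inhibition of at least 50% at 20 µM in any single replicate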;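 also: 0% = DMSO with substrate and 100% = DMSO lacking glucose-6-phosphate substrate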
# Diaphorase 10uM = diaphorase inhibition or oxidation at 10 uM NADPH. shares compounds with PfG6PD inh. diaphorase-coupled resazurin reduction, fluorescence, NADPH 10 uM. inhibition, % at 20 µM. 820 tested, 39% active. AID 504862;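 active = average inhibition reaching 50% or more with the compound at 20 µM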;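 also: resorufin red fluorescence formed as diaphorase reduces resazurin using NADPH; 0% = DMSO with enzyme and 100% = DMSO without enzyme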
# Diaph ctr 30uM = counter-screen for P. falciparum G6PD inhibitors: diaphorase inhibitors, oxidizers; inhibition, % at 20 µM; shares compounds with PfG6PD inh; Diaphorase/resazurin coupled assay, resorufin fluorescence, 30 uM NADPH; AID 504863; 820 tested, 29% active;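 active = inhibition averaging 50% or more, tested at 20 µM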;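 also: 0% = DMSO with enzyme and 100% = DMSO wells lacking diaphorase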
# Starred values were filed as active, the others as inactive; / = no result given. Compounds with a hit are over-represented: about 1.2% of the library has one in this group of screens.
SMILES,G6PDH counter,Diaphorase inh,Diaphorase act,PfG6PD inh,HKDC1 inh,PfGluPho conf,others
COc1ccc(CN2CCN(CCCc3ccccc3)C(CCO)C2)c(OC)c1 (configuration not stated),/,/,/,-16,-2,/,
C/C(=N\Nc1nc2ccccc2[nH]1)c1ccc(Cl)s1,-19,7,0.9,77*,-12,15,
CN1CCN(Cc2c(O)ccc3occ(C(=O)c4ccccc4)c23)CC1,-20,10,0.9,-10,1,/,
Cc1ccc(-n2c(N)c(C(=O)NCc3ccco3)sc2=S)cc1,3,16,0.8,59,0,/,
CCOC(=O)c1ccc(-n2c(C)nc3ccc(Br)cc3c2=O)cc1,/,/,/,-2,-3,/,
CCc1c(C)sc(NC(=O)C2CCCCC2C(=O)O)c1C(N)=O (configuration not stated),1,10,0.9,74*,-4,32,
COc1ccc2c(c1)Cc1cc(NC(=O)c3ccccc3-c3ccccc3C(=O)O)ccc1-2,/,/,/,-38,/,/,
CC(C)N1CCN(S(=O)(=O)c2ccccc2)c2ccccc21,/,/,/,95*,4,38,
Cc1ccn2c(Cc3ccccc3)c(-c3ccc(Br)cc3)nc2c1,/,/,/,108*,/,25,
O=c1c2ccccc2sn1-c1ccc(S(=O)(=O)N2CCCC2)cc1,5,-10,1.1,111*,2,105*,Diaphorase 10uM=-9;Diaph ctr 30uM=-5
Nc1ccccc1SSc1ccccc1N,/,/,/,69*,-24,44,
COc1ccc(C(=O)Nc2ccc(O)c3ccccc23)cc1,/,/,/,30,16,/,
Cc1ccc(C(=O)NCC(=O)NCC(=O)OCC(=O)c2ccc([N+](=O)[O-])cc2)cc1,-6,24,0.8,63*,-5,62*,Diaphorase 10uM=-9;Diaph ctr 30uM=0
CCc1nnc(N/N=C/c2c(C)[nH]c3ccccc23)n1N,9,9,0.9,60*,15,38,
N=c1n(CCN2CCOCC2)c2ccccc2n1CC(=O)c1cccc([N+](=O)[O-])c1,/,/,/,75*,7,-6,
CCc1[nH]c(=S)c(C#N)c2c1CCCC2,2,18,0.8,66*,2,41,
COc1ccc(C(=O)N/C(=C\c2cn(S(=O)(=O)N(C)C)c3ccccc23)C(=O)N2CCN(C)CC2)cc1OC,/,/,/,16,/,/,
COc1ccc(OC)c(S(=O)(=O)Nc2ccc(O)c3ccccc23)c1,-1,14,0.9,37,27,/,
O=C(COC(=O)c1c2c(nc3ccccc13)/C(=C\c1ccco1)CC2)NC1CCCC1,/,/,/,21,14,/,
Cc1csc(NC(=O)c2cc3c(s2)CCCC3)n1,12,9,0.9,62*,5,9,
Cc1ccccc1S(=O)c1ccccc1C(=O)O (configuration not stated),/,/,/,12,-7,/,
CCC1CCc2c(sc(NC(=O)c3ccco3)c2C(N)=O)C1 (configuration not stated),2,24,0.8,8,5,/,
Cc1cc(-n2c(C)cc(C(=O)COc3cccnc3[N+](=O)[O-])c2C)no1,/,/,/,6,10,/,
O=S(=O)(c1ccccc1)N1CCN=C1SCc1ccccc1,4,10,0.9,79*,-10,36,
Cc1ccccc1OCC(=O)NCC(=O)N/N=C/c1cccc([N+](=O)[O-])c1,4,-4,1,/,/,/,
SMILES,G6PDH counter,Diaphorase inh,Diaphorase act,PfG6PD inh,HKDC1 inh,PfGluPho conf,others
C=CC1=CCN(S(=O)(=O)C(C)(C)C)[C@H]1CCO,/,/,/,7,/,/,
CCS(=O)(=O)c1ccc2oc(Nc3ccc(C(C)C)cc3)nc2c1,-2,12,0.9,74*,-22,43,
CC1(c2ccc(Cl)cc2Cl)NC(=O)N(CC(=O)NCCC2=CCCCC2)C1=O (configuration not stated),/,/,/,7,/,/,
Cc1ccc(C)c(NC(=O)CN(C)C(=O)c2ccc(COc3ccccc3)cc2)c1,/,/,/,3,/,/,
O=Cc1ccc(OC(=O)CCCCC(=O)Oc2ccc(C=O)cc2)cc1,/,/,/,3,5,/,
O=C(CN1CCN(Cc2ccccc2)CC1)Nc1cccc(Cl)c1Cl,/,/,/,2,/,/,
C/C(=N\Nc1ccc([N+](=O)[O-])cc1)c1cccc(N)c1,10,14,0.9,111*,4,41,
C[C@H]1CN(CCc2ccccc2)C(=O)[C@@H]1CC(=O)Nc1ccccc1,/,/,/,7,/,/,
CCCNC(=O)c1cc(S(=O)(=O)N2CCC3(CC2)OCCO3)ccc1F,/,/,/,6,/,/,
COc1ccc(S(=O)(=O)N(C)C[C@H]2Oc3ncc(C#CC4(O)CCCC4)cc3C(=O)N([C@@H](C)CO)C[C@@H]2C)cc1,/,/,/,16,/,/,
CCOC(=O)c1csc(N)n1,3,4,1,1,-9,/,
CCOC(=O)c1sc(N/N=C/c2ccccc2)nc1C,6,10,0.9,66*,-5,23,
CCc1ccc(C2CC(=O)N3CN(c4ccccc4)CSC3=C2C#N)cc1 (configuration not stated),19,55*,0.5,78*,16,9,
OCCc1c[nH]c2ccc(OCc3ccccc3)cc12,/,/,/,7,-5,/,
COc1ccccc1Cn1c(C)nc2ccccc21,/,/,/,0,-5,/,
CNc1cccnc1C=NNC(N)=S,/,/,/,74*,-4,23,
Cc1cc(C(=O)Nc2ccc(Cl)cc2)c(C)n1-c1ccccc1,/,/,/,98*,3,11,
COC(=O)c1cc(CSc2nc3ccc(C)cc3[nH]2)oc1C,-2,32,0.7,61*,-1,17,
O=C(CCSCCC(=O)NN=Cc1cccc(Cl)c1)NN=Cc1cccc(Cl)c1,/,/,/,86*,18,88*,Diaphorase 10uM=79*;Diaph ctr 30uM=66*
COc1ccc(CNC(=O)Cc2cn(C)c3ccccc23)c(OC)c1,/,/,/,79*,-6,55*,Diaphorase 10uM=49;Diaph ctr 30uM=52*
Cc1ccc2nc(-c3cccc(N)c3)[nH]c2c1,6,2,1,62*,5,29,
CCC(COC)Oc1cc(NCc2ccccc2)c2ncn(C(C)C)c2c1 (configuration not stated),/,/,/,83*,21,40,
O=C(CN1C(=O)NC2(CCCC2)C1=O)Nc1cc(Cl)ccc1Oc1ccccc1,/,/,/,6,0,/,
Cc1noc(C)c1COc1ccc(C(=O)NNC(=O)c2ccccc2O)cc1,/,/,/,-47,-2,/,

# Assay outcomes as filed in PubChem BioAssay.
